Data from ChEMBL document CHEMBL3868584, “Cerasoidine, a Bis-aporphine Alkaloid Isolated from Polyalthia cerasoides during Screening for Wnt Signal Inhibitors” (J Nat Prod, 2016).
The source made the active and inactive calls. No cut-off for these calls is given here.

Assays:
[1] = Inhibition of Wnt signalling in human STF/293 cells assessed as suppression of TCF/beta-catenin-mediated transcriptional activity after 24 hrs by superTOPflash reporter gene assay; assay type: cell-based; conditions: STF/293, 24 h
[2] = Cytotoxicity against human STF/293 cells assessed as reduction in cell viability at 2 to 10 uM after 24 hrs by fluorescein diacetate based assay; assay type: toxicity; conditions: hek293, 24 h
[3] = Cytotoxicity against human STF/293 cells assessed as reduction in cell viability at 0.5 to 2 uM after 24 hrs by fluorescein diacetate based assay; assay type: toxicity; conditions: hek293, 24 h
[4] = Inhibition of Wnt signalling in human SW480 cells assessed as decrease in beta-catenin level in nucleus at 20 to 60 uM after 24 hrs by Western blot analysis; assay type: cell-based
Method in brief: (§1)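 SW480 colon cancer cells were treated, then whole, cytoplasmic and nuclear lysates were prepared. These were immunoblotted with anti-β-catenin and anti-c-myc antibodies. β-Actin served as the cytoplasmic fraction control and histone H1 as the nuclear fraction control.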

[5] = Cytotoxicity against human STF/293 cells assessed as reduction in cell viability at 10 to 40 uM after 24 hrs by fluorescein diacetate based assay; assay type: toxicity; conditions: hek293, 24 h
[6] = Inhibition of Wnt signalling in human SW480 cells assessed as decrease in c-myc level after 24 hrs by Western blot analysis; assay type: cell-based; method in brief: as §1
[7] = Inhibition of Wnt signalling in human STF/293 cells assessed as decrease in c-myc levels after 24 hrs by Western blot analysis; assay type: cell-based
Method in brief: (§2)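 STF/293 cells were exposed to the test agent and lysed. Lysates were immunoblotted for β-catenin, c-myc and PPARδ, with β-actin as the protein loading control.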

[8] = Inhibition of Wnt signalling in human STF/293 cells assessed as decrease in PPARdelta levels after 24 hrs by Western blot analysis; assay type: cell-based; method in brief: as §2
[9] = Inhibition of Wnt signalling in human STF/293 cells assessed as decrease in beta-catenin levels after 24 hrs by Western blot analysis; assay type: cell-based; method in brief: as §2

Compound | IC50 [1] [µM] | Activity [2] | Activity [3] | further results
COc1cc2c(cc1O)CCn1c-2cc2ccc(O)c(OC)c2c1=O | 8.7 | Non-Toxic | – | –
COc1cc2c(cc1OC)-c1cc3ccc(OC)c(OC)c3c(=O)n1CC2 | 0.6 | – | Non-Toxic | –
COc1ccc2c(c1)C(=O)c1nccc3cc4c(c-2c13)OCO4 [ATHEROSPERMIDINE] | 7.1 | Non-Toxic | – | –
COc1ccc2c(c1)c(-c1c3c4c(cc5c(c4c4ccc(OC)cc14)OCO5)CCN3)c1c3c(cc4c(c32)OCO4)CCN1 [BIDEBILINE E] | 20.2 | – | – | inhibition [4]: Active; Activity [5]: Non-Toxic; inhibition [6]: Dose-dependent effect
O=C1c2ccccc2-c2c3c(cc4ccnc1c24)OCO3 [LIRIODENINE] | 0.6 | – | Non-Toxic | inhibition [7]: Dose-dependent effect; inhibition [8]: Dose-dependent effect; inhibition [9]: Dose-dependent effect
